Experiments:
Format in all cases: functional
MDA-MB-468 = test: Growth inhibition of human MDA-MB-468 cells assessed as cell growth at 10 uM after 48 hrs by sulforhodamine B assay; details: MDA-MB-468, 48 h, read-out: Activity
Method in brief: (§1)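 Single-dose NCI-60 screen: adherent cells in RPMI 1640 with 5% FBS were exposed to 10 µM for 48 h at 37 °C after a 24 h preincubation. They were fixed in situ with cold TCA (10% final), stained with 0.4% SRB in 1% acetic acid, solubilized in 10 mM Tris base, and read at 515 nm. Percent growth was taken relative to time-zero and control plates.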

MDA-MB-231 = test: Growth inhibition of human MDA-MB-231 cells assessed as cell growth at 10 uM after 48 hrs by sulforhodamine B assay; details: MDA-MB-231, 48 h, read-out: Activity; method in brief: as §1
PC-3 = test: Growth inhibition of human PC3 cells assessed as cell growth at 10 uM after 48 hrs by sulforhodamine B assay; details: PC-3, 48 h, read-out: Activity; method in brief: as §1
786-0 = test: Growth inhibition of human 786-0 cells assessed as cell growth at 10 uM after 48 hrs by sulforhodamine B assay; details: 786-0, 48 h, read-out: Activity
Method in brief: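 NCI-60 single-dose screen at 10 µM: cells in RPMI 1640 with 5% FBS, preincubated 24 h, then exposed 48 h at 37 °C. TCA fixation (16% final for suspension cells), SRB staining, absorbance 515 nm. Percent growth relative to time-zero and untreated control plates; negative values indicate cell kill.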

SK-OV-3 [1] = test: Growth inhibition of human SKOV3 cells assessed as cell growth at 10 uM after 48 hrs by sulforhodamine B assay; details: SK-OV-3, 48 h, read-out: Activity
Method in brief: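 Single-dose NCI-60 test at 10 µM. Cells were grown in RPMI 1640 with 5% FBS and 2 mM L-glutamine, preincubated 24 h, with T0 plates TCA-fixed. Exposure was 48 h at 37 °C, 5% CO2. Cells were fixed with cold TCA (final 10%, 4 °C, 60 min), stained with SRB and read at 515 nm. Percent growth was taken relative to T0 and untreated control; negative values denote cell kill.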

OVCAR-5 = test: Growth inhibition of human OVCAR5 cells assessed as cell growth at 10 uM after 48 hrs by sulforhodamine B assay; details: OVCAR-5, 48 h, read-out: Activity; method in brief: as §1
SK-MEL-2 = test: Growth inhibition of human SK-MEL-2 cells assessed as cell growth at 10 uM after 48 hrs by sulforhodamine B assay; details: SK-MEL-2, 48 h, read-out: Activity; method in brief: as §1
NCI-H522 = test: Growth inhibition of human NCI-H522 cells assessed as cell growth at 10 uM after 48 hrs by sulforhodamine B assay; details: NCI-H522, 48 h, read-out: Activity; method in brief: as §1
NCI-H460 = test: Growth inhibition of human NCI-H460 cells assessed as cell growth at 10 uM after 48 hrs by sulforhodamine B assay; details: NCI-H460, 48 h, read-out: Activity; method in brief: as §1
NCI-H322M = test: Growth inhibition of human NCI-H322M cells assessed as cell growth at 10 uM after 48 hrs by sulforhodamine B assay; details: read-out: Activity; method in brief: as §1
RPMI-8226 = test: Growth inhibition of human RPMI8226 cells assessed as cell growth at 10 uM after 48 hrs by sulforhodamine B assay; details: RPMI-8226, 48 h, read-out: Activity
Method in brief: (§2)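 Single 10 µM dose applied to suspension cells in RPMI 1640 with 5% FBS and 2 mM L-glutamine for 48 h at 37 °C. Settled cells were fixed with 80% TCA (16% final), stained with SRB, and read at 515 nm. Percent growth was calculated against time-zero and untreated control optical densities.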

MOLT-4 = test: Growth inhibition of human MOLT4 cells assessed as cell growth at 10 uM after 48 hrs by sulforhodamine B assay; details: MOLT-4, 48 h, read-out: Activity; method in brief: as §2
HL-60(TB) = test: Growth inhibition of human HL-60(TB) cells assessed as cell growth at 10 uM after 48 hrs by sulforhodamine B assay; details: HL-60, 48 h, read-out: Activity
Method in brief: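 NCI-60 single-dose screen run at 10 µM on HL-60(TB) suspension cells in RPMI 1640 with 5% FBS and 2 mM L-glutamine. Cells were preincubated for 24 h, with a time-zero plate fixed then. Exposure lasted 48 h at 37 °C. Settled cells were fixed with TCA (16% final), stained with SRB and read at 515 nm. Percent growth is relative to control and T0.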

BT-549 = test: Growth inhibition of human BT549 cells after 48 hrs by sulforhodamine B assay; details: BT-549, 48 h
Method in brief: (§3)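 NCI-60 screen: cells in RPMI 1640 with 5% FBS and 2 mM glutamine, 5000–40,000 cells/well, preincubated 24 h. Five concentrations (10-fold dilutions; 100 to 0.001 µM) applied for 48 h at 37 °C. TCA fixation, SRB stain, absorbance at 515 nm. Time-zero plates included; GI50 where 100×(T−T0)/(C−T0)=50.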

A498 = test: Growth inhibition of human A498 cells after 48 hrs by sulforhodamine B assay; details: A498, 48 h; method in brief: as §3
SK-OV-3 [2] = test: Growth inhibition of human SKOV3 cells after 48 hrs by sulforhodamine B assay; details: SK-OV-3, 48 h
Method in brief: (§4)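 NCI-60 five-dose screen. Cells were grown in RPMI 1640 with 5% FBS and 2 mM L-glutamine, plated at 5000–40,000 cells/well and incubated 24 h before dosing, with T0 plates TCA-fixed. DMSO stocks were diluted to doses of […] and exposed 48 h at 37 °C, 5% CO2. Cells were fixed with cold TCA (final 10%, 60 min, 4 °C), stained with 0.4% SRB in 1% acetic acid for 10 min, solubilized in 10 mM trizma base and read at 515 nm. GI50 is where 100×(T−T0)/(C−T0)=50.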

UACC-62 = test: Growth inhibition of human UACC62 cells after 48 hrs by sulforhodamine B assay; details: UACC-62, 48 h; method in brief: as §4
SF-539 = test: Growth inhibition of human SF539 cells after 48 hrs by sulforhodamine B assay; details: SF-539, 48 h
Method in brief: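 NCI-60 panel cells grown in RPMI 1640 with 5% FBS and 2 mM L-glutamine, seeded at 5000–40,000 cells/well and preincubated 24 h. Five 10-fold dilutions (0.001–100 µM) from DMSO stocks were added for 48 h at 37 °C. Adherent cells were fixed with cold TCA (10% final) for 60 min at 4 °C, stained with 0.4% SRB, and read at 515 nm. GI50 was set where 100×(T−T0)/(C−T0)=50.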

HT-29 = test: Growth inhibition of human HT-29 cells after 48 hrs by sulforhodamine B assay; details: HT-29, 48 h; method in brief: as §3
HOP-92 = test: Growth inhibition of human HOP92 cells after 48 hrs by sulforhodamine B assay; details: HOP-92, 48 h; method in brief: as §3
A549 = test: Growth inhibition of human A549/ATCC cells after 48 hrs by sulforhodamine B assay; details: A549, 48 h; method in brief: as §3

Row | SMILES | growth at 10 µM (MDA-MB-468) [%] | growth at 10 µM (MDA-MB-231) [%] | growth at 10 µM (PC-3) [%] | growth at 10 µM (786-0) [%] | growth at 10 µM (SK-OV-3 [1]) [%] | growth at 10 µM (OVCAR-5) [%] | growth at 10 µM (SK-MEL-2) [%] | growth at 10 µM (NCI-H522) [%] | growth at 10 µM (NCI-H460) [%] | growth at 10 µM (NCI-H322M) [%] | growth at 10 µM (RPMI-8226) [%] | growth at 10 µM (MOLT-4) [%] | growth at 10 µM (HL-60(TB)) [%] | GI50 (BT-549) [µM] | GI50 (A498) [µM] | GI50 (SK-OV-3 [2]) [µM] | GI50 (UACC-62) [µM] | GI50 (SF-539) [µM] | GI50 (HT-29) [µM] | GI50 (HOP-92) [µM] | other results
1 | CC(C)=CCC/C(C)=C/CC/C(C)=C/CC[C@]1(C)CCc2c3c(cc(C)c2O1)OCN(CCCCCCO)C3 | -84.5 | -28.4 | -31.4 | -98 | -37.2 | 33.4 | 62.4 | -0.37 | -15.7 | -61 | 35.4 | -42.9 | -24.5 | 6.15 | 4.88 | 2.62 | 4.85 | 2.37 | 0.72 | 1.05 | GI50 (A549): 0.607 µM
2 | CC(C)=CCC/C(C)=C/CC/C(C)=C/CC[C@]1(C)CCc2c3c(cc(C)c2O1)OCN(CCCCCO)C3 | 43 | 46.1 | 63.7 | 81.2 | 96.9 | 87.3 | 117 | 4.69 | -70.2 | 16.8 | -16.3 | -1.68 | 58.3 | 7.34 | 5.76 | 6.85 | 5.87 | 6.26 | 3.74 | 5.42 | GI50 (A549): 6.19 µM
3 | CC(C)=CCC/C(C)=C/CC/C(C)=C/CC[C@]1(C)CCc2c3c(cc(C)c2O1)OCN(CCCO)C3 | -29 | 10.6 | 50.8 | 16.6 | 88.3 | 40.4 | 107 | -72.9 | -75.1 | -62.1 | 2.29 | -20.3 | 15.3 | 2 | 1.46 | 1.98 | 1.81 | 1.93 | 1.78 | 1.46 | GI50 (A549): 1.89 µM
4 | CC(C)=CCC/C(C)=C/CC/C(C)=C/CC[C@]1(C)CCc2c3c(c(C)c(C)c2O1)OCN(CCCCCCO)C3 | -46.7 | 9.83 | 51 | 33.7 | 13.4 | 39 | 91.8 | 68.3 | 2.49 | 69.5 | 82.4 | -18.4 | 65.9 | 4.18 | 2.59 | 2.57 | 2.67 | 3.15 | 3.04 | 1.89 | GI50 (A549): 3.09 µM
5 | COc1ccc(CCN2COc3cc(C)c4c(c3C2)CC[C@@](C)(CC/C=C(\C)CC/C=C(\C)CCC=C(C)C)O4)cc1OC | -25.4 | 13.2 | 62.1 | 49.3 | 92.8 | 42.7 | 86.4 | -45.8 | -68.2 | 4.19 | -32.6 | 0.05 | 15.4 | 1.97 | 1.8 | 1.9 | 1.64 | 1.96 | 1.85 | 1.55 | GI50 (A549): 1.9 µM
6 | CC(C)=CCC/C(C)=C/CC/C(C)=C/CC[C@]1(C)CCc2c3c(c(C)c(C)c2O1)OCN(CCCCO)C3 | 57 | 37.9 | 71.8 | 72.8 | 76.9 | 83.1 | 95.8 | 86.7 | 4.31 | 84.8 | 91.9 | 35.8 | 72.2 | > 10 | > 10 | 5.41 | > 10 | > 10 | 2.87 | 2.9 | GI50 (A549): 3.3 µM
